Hits are enriched below; roughly 2.9% of the tested compounds scored in any of these assays.
MEKK2mut PB1 HTS – signal of MEK5 binding to mutant human MEKK2 PB1 domain; bead flow cytometry, Alexa488-MEK5 binding to MEKK2 mutant; AID 1530; actives 0.35% (n = 290,000); percent response, % at 10 µM; in the data active means percent response above about 24%, passing the limit was not always enough
ATG4B inh – inhibitors of human ATG4B cysteine protease; Q9Y4P1; ATG4B cleavage of LC3-PLA2, NBD-HPC fluorescence, 1 h; inhibition, % at 8.33 µM; actives 0.51% (n = 340,000); AID 504462; in the data active means inhibition above about 40%
MEKK2wt PB1 HTS – raises or lowers MEK5 binding to wildtype human MEKK2 PB1 domain; Q9Y2U5; actives 1.1% (n = 290,000); binding response (% of control), % at 10 µM; AID 1531; bead flow cytometry, Alexa488-MEK5 binding to MEKK2 WT; actives lie on both sides; in the data active means binding response below about 67% or above about 130%
MEKK3 PB1 HTS – MEKK3-MEK5 PB1 interaction, increase or decrease. bead-based flow cytometry, Alexa488-MEK5 binding to MEKK3; actives lie on both sides; 0 = blocked by unlabeled MEK5, 100 = vehicle. AID 1529. actives 1.4% (n = 290,000). binding response (% of control), % at 10 µM. Q99759;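 active means binding response more than 3 SD above or below the average of its plate-row segment, actives on both sides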;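 further: Alexa488 bead fluorescence after subtracting the streptavidin-only scavenger bead signal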
Dynein transport – dynein cargo transport inhibition | z-score, hits read low | actives 0.47% (n = 220,000) | 3617.4 mouse cells, GR-EGFP nuclear translocation imaging; test concentration mostly 20 µM; stimulated with dexamethasone, 1 µM; active compounds read low;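 active means plate z-score of nuclear minus cytoplasmic receptor signal below a set negative limit, without overly bright fluorescence or cell loss, cut at about -3.5 in these data, passing the limit was not always enough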;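 further: z-score of nuclear minus cytoplasmic ring GR-EGFP intensity difference per well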
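Schedule: 48 h induction, then 1 h compound, then 30 min agonist, 37 °C. Buffer or medium: tetracycline-free induction medium containing charcoal-stripped FBS. Reagent: 1.0 µM final dexamethasone stimulus. Evaluation: nuclear versus cytoplasmic GR-EGFP signal, averaged per well. Signal: high-content fluorescence imaging after fixation.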
B2AR ag – activates human beta-2 adrenergic receptor causing internalization; P07550; Am2.2-beta2AR cells, FAP receptor internalization, flow cytometry; response, % (concentration not given with the values); actives 0.43% (n = 340,000); AID 504454;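 active means response above a set limit, near 3 SD of response in nonfluorescent compounds, cut at about 42% in these data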
Target sequence (P07550 whole entry, looked up): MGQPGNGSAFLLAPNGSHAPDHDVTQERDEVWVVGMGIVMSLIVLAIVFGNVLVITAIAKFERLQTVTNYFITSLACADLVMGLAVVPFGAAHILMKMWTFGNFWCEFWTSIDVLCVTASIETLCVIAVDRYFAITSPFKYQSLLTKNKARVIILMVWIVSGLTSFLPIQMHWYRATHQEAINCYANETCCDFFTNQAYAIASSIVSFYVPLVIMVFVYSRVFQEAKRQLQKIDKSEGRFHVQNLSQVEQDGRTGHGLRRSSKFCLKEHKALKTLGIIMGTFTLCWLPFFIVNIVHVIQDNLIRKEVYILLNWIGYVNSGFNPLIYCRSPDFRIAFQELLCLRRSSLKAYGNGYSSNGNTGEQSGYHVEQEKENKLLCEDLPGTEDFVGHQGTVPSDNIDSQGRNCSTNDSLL
MEKK2wt confirm – raises or lowers MEK5 binding to wildtype human MEKK2, retest | bead flow cytometry, Alexa488-MEK5 binding to MEKK2 WT; actives lie on both sides | actives 2.4% (n = 5,900) | binding response (% of control), % at 10 µM | AID 1892 | shares compounds with MEKK3 PB1 HTS; in the data active means binding response below about 16% or above about 210%; inactive means in between
MEKK2mut confirm – signal of MEK5 binding to mutant human MEKK2, retest; shares compounds with MEKK3 PB1 HTS; bead flow cytometry, Alexa488-MEK5 binding to MEKK2 mutant; actives 2% (n = 5,900); percent response, % at 10 µM; in the data active means percent response mostly above about 71%, no sharp cut-off; inactive means mostly below about 38%;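 further: higher means compound restores mutant binding toward wildtype level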
MEKK3 confirm – MEKK3-MEK5 PB1 inhibition, single concentration confirmation; bead flow cytometry, Alexa488-MEK5 binding to MEKK3; active compounds read low; AID 1894; shares compounds with MEKK3 PB1 HTS; binding response (% of control), % at 10 µM; actives 1.8% (n = 5,900);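 active means binding response below 72% of control, or above a set upper limit, though filed actives all read lower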;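 further: 100% = DMSO only wells and 0% = binding blocked by excess unlabeled MEK5; lower values mean stronger disruption of MEK5 binding to MEKK3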
Numbers without * were called inactive; nt = no result given; [ ] = remark or other dose.

SMILES	MEKK2mut PB1 HTS	ATG4B inh	MEKK2wt PB1 HTS	MEKK3 PB1 HTS	Dynein transport	B2AR ag	MEKK2wt confirm	MEKK2mut confirm	MEKK3 confirm
CC(C)(C)C(=O)COC(=O)c1cc2ccccc2cc1O	-18.0	-2.0	76.0	67.0*[inhibitor]	1.25	-0.8	98.0	7.0	102.0
CCCCN(C(=O)c1ccc(-n2nc(C)cc2C)cc1)c1c(N)n(CCC)c(=O)[nH]c1=O	nt	-3.3	nt	nt	nt	-3.9	nt	nt	nt
COc1ccc(-c2[nH]ncc2CN(C)CC2CCCCO2)cc1F (stereo not drawn)	-8.0	-1.6	90.0	96.0	0.0353	11.1	nt	nt	nt
CCC(=O)N(Cc1ccco1)c1nc(-c2ccccc2)cs1	-8.0	-7.0	87.0	90.0	0.511	-0.3	nt	nt	nt
CNC(=O)OC(C)CNS(=O)(=O)c1ccc(C)cc1 (stereo not drawn)	-21.0	-3.7	2.0*[inhibitor]	2.0*[inhibitor]	-1.11	-2.1	104.0	18.0	104.0
CC(C)C[C@H]1CN=C(Nc2ccccc2)N1CCCC1CCCCC1	24.0*	5.6	126.0	105.0	nt	1.2	127.0	13.0	104.0
COc1ccc(OCC(O)CN2CCC(CN3C(=O)c4cccc5cccc(c45)C3=O)CC2)cc1 (stereo not drawn)	nt	-10.3	nt	nt	nt	13.6	nt	nt	nt
COc1cc(/C=C/C(=O)CC(=O)/C=C/c2ccc(O)c(OC)c2)ccc1O	40.0*	49.3*	14.0*	75.0	0.269	-70.9	88.0	-6.0	88.0
Cc1nc(-c2ccccn2)nc(SCC(=O)N2CCOCC2)c1Cl	29.0	-0.8	114.0	129.0*	-0.0094	-8.6	102.0	-3.0	105.0
O=[N+]([O-])c1ccc(Cl)c(S(=O)(=O)n2ccnc2)c1	28.0	-4.6	118.0	130.0*	-0.363	-0.7	105.0	4.0	103.0
COc1ccc(/C=N/Nc2cc(C)nc3ccc(OC)cc23)c(OC)c1	180.0*	-13.0	389.0*	114.0	nt	-1.8	282.0*	141.0*	118.0
N#CC1=C(N)OC2=C(CC/C2=C\c2ccccc2Cl)C1c1ccccc1Cl (stereo not drawn)	13.0	22.8	104.0	103.0	-0.0301	-14.3	nt	nt	nt
CCn1c(SCC(=O)OC)nnc1-c1c[nH]c2ccccc12	22.0	29.4	116.0	129.0*	-0.328	7.4	100.0	3.0	100.0
COc1ccc(NC(=S)N2CCCC2)cc1	-1.0	-5.4	91.0	59.0*[inhibitor]	-0.444	-0.2	99.0	-5.0	93.0
Cn1c(CN2CCN(C(=O)c3ccc(F)cc3)CC2)nc2cc([N+](=O)[O-])ccc21	1.0	6.7	106.0	147.0*	-0.625	-1.3	100.0	0.0	101.0
COc1cccc(-c2ccc(SCC(=O)NC3CCCCC3)nn2)c1	6.0	-7.9	102.0	103.0	nt	-5.6	nt	nt	nt
Cc1ccc(S(=O)(=O)N2CCC(C(=O)NCCN3CCCCCC3)CC2)cc1	34.0*	-3.4	170.0*	96.0	-0.86	-5.2	121.0	7.0	94.0
CC(=O)Nc1sc(N/N=C/c2ccccc2)nc1-c1ccc(C)cc1	0.0	-10.3	97.0	100.0	-0.886	1.9	nt	nt	nt
OCCNc1nc(Nc2ccc(Br)cc2)nc2ccccc12	28.0	-5.3	146.0*	108.0	0.783	nt	132.0	36.0	104.0
CC(=O)NCCc1ccc(C(=O)CSc2nnc(C3CC3)n2C2CC2)cc1	nt	-1.4	nt	nt	nt	3.7	nt	nt	nt
Cc1csc(N2CCN(c3cc4c(cc3Cl)nc(-c3ccncc3)n4CCCN3CCCC3)CC2)n1	22.0	-8.4	147.0*	102.0	nt	7.7	164.0	51.0	107.0
COCCNc1nnc(SCC(=O)Nc2cc(-c3ccccc3)nn2-c2ccccc2)s1	-1.0	-1.8	100.0	68.0*[inhibitor]	-0.507	-13.6	127.0	8.0	104.0
CC(C)(C)c1ccc(C2SCC(=O)N2c2cccc(C(=O)O)c2)cc1 (stereo not drawn)	-2.0	-1.2	99.0	100.0	nt	-3.6	nt	nt	nt
CCc1ccc(C(=O)NCc2ccc(Cl)cc2Cl)cc1	-2.0	29.2	100.0	99.0	-0.128	-3.1	nt	nt	nt
CCCC(C(=O)NC(C)(C)C)N(CCN1CCOCC1)C(=O)CNS(=O)(=O)c1ccccc1 (stereo not drawn)	1.0	10.2	103.0	103.0	nt	13.2	nt	nt	nt
SMILES	MEKK2mut PB1 HTS	ATG4B inh	MEKK2wt PB1 HTS	MEKK3 PB1 HTS	Dynein transport	B2AR ag	MEKK2wt confirm	MEKK2mut confirm	MEKK3 confirm
Cc1c(CN2CCC(CO)(CCOc3ccccc3)CC2)[nH]c2c(Cl)cccc12	28.0	-8.0	240.0*	115.0	-0.377	5.2	195.0	50.0	108.0
C/C=C/c1ccc(OCC(O)CNCC(c2ccc(OC)cc2)N(C)C)c(OC)c1 (stereo not drawn)	19.0	-2.1	146.0*	111.0	nt	-8.4	120.0	7.0	101.0
CS(=O)(=O)N1CCN(c2ccc(NC(=O)c3cccnc3Cl)cc2)CC1	-20.0	6.9	-3.0*[inhibitor]	1.0*[inhibitor]	0.349	0.9	96.0	-7.0	84.0
COc1ccc(S(=O)(=O)Nc2ccccc2C(=O)N2CCCCC2)cc1C	-4.0	-1.5	91.0	98.0	nt	-2.2	nt	nt	nt
CCOC(=O)C(NC(=O)c1ccccc1)C(C)(C)SCc1ccccc1 (stereo not drawn)	nt	-3.4	nt	nt	nt	-1.2	nt	nt	nt
CCCCOC(=O)Nc1ccc(S(=O)(=O)Nc2onc(C)c2C)cc1	5.0	-0.7	97.0	97.0	nt	2.4	nt	nt	nt
COC(=O)CSc1nc2c(cnn2-c2ccc(F)cc2)c(=O)[nH]1	2.0	-5.2	104.0	107.0	nt	-5.4	nt	nt	nt
O=S(=O)(Nc1nc2ccccc2nc1N1CCc2ccccc2C1)c1ccc(Br)cc1	-3.0	26.0	89.0	94.0	1.71	-6.1	nt	nt	nt
COC(=O)C(C)N(C#N)c1nc(C)cc(C)n1 (stereo not drawn)	7.0	5.2	117.0	131.0*	1.04	4.9	107.0	6.0	104.0
CCC1CCCCN1CCCNC(=O)c1ccc(CS(=O)(=O)c2ccccc2C)o1 (stereo not drawn)	3.0	-6.5	116.0	102.0	nt	-2.7	nt	nt	nt
CC(C)(C)c1ccc(C(O)CCCN2CCC(C(O)(c3ccccc3)c3ccccc3)CC2)cc1 (stereo not drawn)	24.0*	-14.4	212.0*	84.0	-6.22	64.2*	142.0	33.0	107.0
